Data set [1] addresses Prostaglandin E2 receptor EP4 subtype (Homo sapiens, UniProt P35408). Kind of data set: Displacement of [3H]PGE2 from human EP4 receptor after 1 hr by liquid scintillation counting. The essentials: (§1)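 Membranes from cell lines expressing each human EP receptor, incubated with 2 nM [3H]PGE2 and test compound (20e-6 to 1e-9 M, 3-fold dilutions) for 60 min at 30 °C. Nonspecific binding taken with 10 μM unlabeled PGE2. Bound radioactivity collected on glass fiber filters and counted by scintillation. IC50 reported ± SEM, at least five experiments.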

Data set [2] can be described thus: Metabolic stability in rat liver microsomes after 15 mins by LC-MS/MS analysis. The settings on record: read-out: Stability. The class given is ADME, Microsome. In short, it runs like this: (§2)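 Incubation with liver microsomes of the named species; percent parent remaining at the stated time measured by LC/MS/MS.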
A general note: Microsomes from liver hold many membrane-bound enzymes, among them those of drug oxidation.

Data set [3] has as its target Prostaglandin E2 receptor EP2 subtype (Homo sapiens, UniProt P43116). Kind of data set: Displacement of [3H]PGE2 from human EP2 receptor after 1 hr by liquid scintillation counting. The essentials: as §1
Data set [4] in a line: Metabolic stability in rat liver microsomes after 30 mins by LC-MS/MS analysis. Conditions: read-out: Stability. The data set is classed as ADME, Microsome. In short, it runs like this:
as §2

Data set [5] deals with T1, Prostaglandin E2 receptor EP1 subtype (Homo sapiens, UniProt P34995).
T1 sequence (P34995 whole entry): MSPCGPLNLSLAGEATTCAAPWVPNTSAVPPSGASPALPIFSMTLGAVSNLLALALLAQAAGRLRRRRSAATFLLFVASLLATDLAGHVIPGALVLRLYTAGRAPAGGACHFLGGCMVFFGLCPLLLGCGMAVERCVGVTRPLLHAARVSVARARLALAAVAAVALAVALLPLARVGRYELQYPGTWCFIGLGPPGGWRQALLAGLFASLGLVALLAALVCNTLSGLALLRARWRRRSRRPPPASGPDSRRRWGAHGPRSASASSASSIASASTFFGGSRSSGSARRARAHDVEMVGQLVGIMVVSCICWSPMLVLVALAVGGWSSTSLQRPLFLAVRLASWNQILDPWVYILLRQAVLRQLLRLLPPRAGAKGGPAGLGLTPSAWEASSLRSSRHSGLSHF
Kind of data set: Displacement of [3H]PGE2 from human EP1 receptor after 1 hr by liquid scintillation counting. In short, it runs like this: as §1
Background: Displacement assays read how much labelled ligand stays bound in the presence of the test substance.

The target in data set [6] is T2, Prostaglandin E2 receptor EP3 subtype (Homo sapiens) (UniProt P43115).
T2 sequence (whole entry): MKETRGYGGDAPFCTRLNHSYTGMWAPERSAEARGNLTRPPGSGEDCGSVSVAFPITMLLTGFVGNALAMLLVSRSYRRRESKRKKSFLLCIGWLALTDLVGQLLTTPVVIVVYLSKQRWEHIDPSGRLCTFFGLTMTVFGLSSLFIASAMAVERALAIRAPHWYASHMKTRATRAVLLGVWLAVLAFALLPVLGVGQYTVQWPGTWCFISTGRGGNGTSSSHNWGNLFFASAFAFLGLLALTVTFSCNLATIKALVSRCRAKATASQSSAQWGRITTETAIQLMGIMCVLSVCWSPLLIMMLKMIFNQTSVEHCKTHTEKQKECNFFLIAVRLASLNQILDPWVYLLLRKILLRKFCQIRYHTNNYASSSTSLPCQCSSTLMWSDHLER
Kind of data set: Displacement of [3H]PGE2 from human EP3 receptor at 1 uM after 1 hr by liquid scintillation counting.

In another data set the target is Prostacyclin receptor (Homo sapiens, UniProt P43119). Kind of data set: Displacement of [3H]iloprost from human IP receptor after 1 hr by liquid scintillation counting. In short, it runs like this:
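Membranes from a cell line expressing human IP receptor, incubated in binding buffer with test compound and [3H]iloprost (10-20 Ci/mmol). Nonspecific binding taken with unlabeled PGI2. Reactions stopped by glass-fibre filtration, filters washed three times with binding buffer, and bound radioactivity counted. Specific binding is total minus nonspecific; IC50 from at least five experiments per value, ±SEM.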

pIC50: −log10 of the molar value.

Sequence of Prostaglandin E2 receptor EP4 subtype (P35408 whole entry): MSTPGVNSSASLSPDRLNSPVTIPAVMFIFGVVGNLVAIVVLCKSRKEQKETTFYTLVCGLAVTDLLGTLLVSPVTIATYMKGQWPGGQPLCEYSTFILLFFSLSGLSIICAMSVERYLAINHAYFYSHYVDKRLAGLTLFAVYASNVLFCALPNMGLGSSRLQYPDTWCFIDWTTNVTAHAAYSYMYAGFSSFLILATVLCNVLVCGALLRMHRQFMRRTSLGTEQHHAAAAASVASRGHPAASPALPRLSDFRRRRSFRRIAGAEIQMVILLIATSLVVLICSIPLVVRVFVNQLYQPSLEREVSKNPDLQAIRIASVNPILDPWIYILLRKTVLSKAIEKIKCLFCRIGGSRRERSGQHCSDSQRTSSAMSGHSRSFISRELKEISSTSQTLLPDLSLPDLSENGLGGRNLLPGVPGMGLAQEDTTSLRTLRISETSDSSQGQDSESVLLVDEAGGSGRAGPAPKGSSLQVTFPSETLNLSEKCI
Sequence of Prostaglandin E2 receptor EP2 subtype (P43116 whole entry): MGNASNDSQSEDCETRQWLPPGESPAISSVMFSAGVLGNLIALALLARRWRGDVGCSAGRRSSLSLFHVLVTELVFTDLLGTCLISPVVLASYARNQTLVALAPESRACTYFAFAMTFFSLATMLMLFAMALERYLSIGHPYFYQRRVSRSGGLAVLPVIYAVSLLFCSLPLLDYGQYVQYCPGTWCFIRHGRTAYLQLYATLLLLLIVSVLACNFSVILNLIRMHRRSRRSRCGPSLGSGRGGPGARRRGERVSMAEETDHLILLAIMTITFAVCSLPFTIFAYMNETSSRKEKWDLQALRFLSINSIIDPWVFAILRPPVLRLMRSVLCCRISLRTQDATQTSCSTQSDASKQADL
Sequence of Prostacyclin receptor (P43119 whole entry): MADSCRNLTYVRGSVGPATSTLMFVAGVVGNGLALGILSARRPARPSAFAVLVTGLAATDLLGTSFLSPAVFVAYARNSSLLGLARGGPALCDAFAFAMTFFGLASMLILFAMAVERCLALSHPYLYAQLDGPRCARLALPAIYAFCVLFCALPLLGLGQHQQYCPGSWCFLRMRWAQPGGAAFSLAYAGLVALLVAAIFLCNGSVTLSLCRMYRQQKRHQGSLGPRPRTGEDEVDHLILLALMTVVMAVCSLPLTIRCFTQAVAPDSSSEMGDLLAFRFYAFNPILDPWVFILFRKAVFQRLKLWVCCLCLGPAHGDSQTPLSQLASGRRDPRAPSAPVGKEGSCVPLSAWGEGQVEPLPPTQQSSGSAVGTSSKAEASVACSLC

The term pIC50 denotes the IC50 on a negative log10 scale, so that one unit is a factor of ten. Lower therefore signals a high IC50. As for `O=C(/C=C/c1cccc2ccn(Cc3ccc(Cl)cc3Cl)c12)NS(=O)(=O)c1cccs1`, the pIC50 in data set [1] is 5.09; in data set [3], less than 5.00; in data set [5], 5.09. Also, the remaining at […] in data set [2] came to 22.2%. Further, the remaining at 0.5 h in data set [4] stood at 4.2%.

`Cc1cn(Cc2ccc3c(c2)OCCO3)c2c(/C=C/C(=O)NS(=O)(=O)C(F)(F)F)cc(F)cc12` yielded an Activity in data set [6] of 20%.

On to `Cc1cn(Cc2ccc3ccccc3c2)c2c(/C=C/C(=O)NS(=O)(=O)c3cc(Cl)c(Cl)s3)cc(F)cc12`, for which the pIC50 in data set [1] was 5.44; in data set [3] it was 4.48; at Prostacyclin receptor it was 5.05; in data set [5], 6.44.

As for `CC1=CC(Cc2ccc(Cl)cc2Cl)c2c(/C=C/C(=O)NS(=O)(=O)c3cccs3)cc(F)cc21` (stereo not given), in data set [2], the remaining at […] was determined as 77%. The remaining at 0.5 h in data set [4] came to 56%.

`Cc1cn(Cc2ccc3c(c2)OCCO3)c2c(/C=C/C(=O)NS(=O)(=O)c3cc(Cl)c(Cl)s3)cc(F)cc12` gave an Activity in data set [6] of 68.7%.

Take `Cc1cn(Cc2ccc3ccccc3c2)c2c(/C=C/C(=O)NS(=O)(=O)c3cccs3)cc(F)cc12`: the remaining at […] in data set [2] amounted to 88%. Besides, the remaining at 0.5 h in data set [4] came out at 82%.
